≈ marks a conversion by molar mass, not a printed value. Calls of active or inactive are those of the source. The rule behind the calls is not given here.
Columns and labels:
[1] = Cytotoxicity against african green monkey Vero cells after 66 hrs; assay type: cell-based; details: chlorocebus sabaeus
Method in brief: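 Confluent Vero monolayers in DMEM with 10% calf serum received triplicate serial dilutions of DMSO-dissolved samples at 1–100 µg/ml, with higher levels where needed. The cytotoxic concentration is reported as CD50.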

Human alphaherpesvirus 1 [2] = experiment: Antiviral activity against HSV1 in african green monkey Vero cells assessed as reduction in number of plaques after 66 hrs; assay type: functional, organism-based
Method in brief: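 Confluent Vero monolayers were seeded at 2 × 10^4 cells/well in DMEM with 10% calf serum. Samples were dissolved in DMSO, diluted in medium and added in triplicate at 100, 50, 20, 10, 5, 2 and 1 µg/ml, with 30 PFU HS-1 per well. Wells were incubated 66 h at 37° under ~15% CO2, then formaldehyde-fixed, crystal violet-stained and scored visually. The value is the lowest concentration giving the stated % plaque reduction.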

Human alphaherpesvirus 1 [3] = experiment: Antiviral activity against HSV1 in african green monkey Vero cells assessed as reduction in number of plaques at 0.005 mg/ml after 66 hrs; assay type: functional; design: scale not given: the % may be the effect or the level left
Method in brief: (§1)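 Vero cells seeded at 2 × 10^4 per 200 µl well in DMEM with 10% calf serum, grown to confluence at 37° under ~15% CO2. Medium replaced with compound dilutions in triplicate, each well inoculated with 30 PFU HSV-1. Incubated 66 h, then formaldehyde-fixed and crystal violet-stained. Plaque reduction was scored visually.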

Human alphaherpesvirus 1 [4] = experiment: Antiviral activity against HSV1 in african green monkey Vero cells assessed as reduction in number of plaques at 0.1 mg/ml after 66 hrs; assay type: functional; design: scale not given: the % may be the effect or the level left; method in brief: as §1

With `C[C@]1(CO)C[C@H](O)C[C@@]2(C)[C@H]1CC[C@H]1C[C@H]3C[C@]12CC[C@]3(C)O` the CC50 at 66 h [1] was > 399 mg/L.

For `CC1(C)C[C@H](O)C[C@@]2(C)[C@H]1C[C@H](O)[C@@]1(O)C[C@H]3C[C@@]21CC[C@]3(C)O`, the CC50 at 66 h [1] was 40 mg/L (≈ 118 µM) and the Activity (Human alphaherpesvirus 1 [2]) was “inactive”.

For `C[C@@]1(CO)C[C@H](O)C[C@@]2(C)[C@H]1CC[C@H]1C[C@H]3[C@H](O)[C@]12CC[C@]3(C)O`, the CC50 at 66 h [1] was 70 mg/L (≈ 207 µM) and the Activity (Human alphaherpesvirus 1 [2]) was “inactive”.

`C[C@@]1(CO)[C@H](O)CC[C@@]2(C)[C@H]1CC[C@H]1C[C@@H]3C[C@@]12CC[C@]3(O)CO` [APHIDICOLIN] gave a CC50 at 66 h [1] of 200 mg/L (≈ 591 µM) and an Activity (Human alphaherpesvirus 1 [3]) of 100%.

`CC1(C)C[C@H](O)C[C@@]2(C)[C@H]1C[C@@H](O)[C@H]1C[C@H]3C[C@]12CC[C@]3(C)O` showed a CC50 at 66 h [1] of 200 mg/L (≈ 620 µM) and an Activity (Human alphaherpesvirus 1 [4]) of 33%.

`CC1(C)C[C@H](O)C[C@@]2(C)[C@H]1CC[C@H]1C[C@H]3C[C@]12CC[C@]3(C)O` [STEMODIN] showed a CC50 at 66 h [1] of 40 mg/L (≈ 131 µM).

`CC1(C)C[C@H](O)C[C@@]2(C)[C@H]1CC[C@H]1C[C@@]3(O)C[C@]12CC[C@]3(C)O` showed a CC50 at 66 h [1] of 150 mg/L (≈ 465 µM) and an Activity (Human alphaherpesvirus 1 [4]) of 27%.

In the case of `C[C@@]1(CO)C[C@H](O)C[C@@]2(C)[C@H]1CC[C@@]1(O)C[C@H]3C[C@]12CC[C@]3(C)O`, the CC50 at 66 h [1] is reported as 660 mg/L (≈ 1950 µM) and the Activity (Human alphaherpesvirus 1 [2]) is reported as “inactive”.

With `CC1(C)C[C@H](O)C[C@@]2(C)[C@H]1C[C@H](O)[C@H]1C[C@H]3C[C@]12CC[C@]3(C)O` the CC50 at 66 h [1] was 70 mg/L (≈ 217 µM) and the Activity (Human alphaherpesvirus 1 [2]) was “inactive”.

In the case of `CC1(C)C[C@H](O)C[C@@]2(C)[C@H]1CC[C@@]1(O)C[C@H]3C[C@]12CC[C@]3(C)O`, the CC50 at 66 h [1] is reported as 300 mg/L (≈ 930 µM) and the Activity (Human alphaherpesvirus 1 [4]) is reported as 93%.

In the case of `C[C@]1(CO)C[C@H](O)C[C@@]2(C)[C@H]1CC[C@H]1C[C@H]3C[C@]12CC[C@@]3(O)CO`, the CC50 at 66 h [1] is reported as > 399 mg/L.

In the case of `C[C@@]1(CO)C[C@H](O)C[C@@]2(C)[C@H]1CC[C@H]1C[C@H]3C[C@]12CC[C@]3(C)O`, the CC50 at 66 h [1] is reported as 200 mg/L (≈ 620 µM) and the Activity (Human alphaherpesvirus 1 [4]) is reported as 67%.

— ChEMBL document CHEMBL1150199, “Preparation, characterization, and antiviral activity of microbial metabolites of stemodin” (J Nat Prod, 1991)
